Laboratory results from ChEMBL document CHEMBL1123529, “Analogues of substance P. Peptides containing D-amino acid residues in various positions of substance P and displaying agonist or receptor selective antagonist effects” (1986).
Where “and” joins values, the source holds several entries; their conditions need not be identical. Equal entries are not always repeated.

Experiments:
[1] = In vitro antagonistic activity against Substance P(6-11) in guinea pig ileum at concentration of 10 uM.; type: functional, Cavia porcellus
Procedure, shortened: (§1)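 Dose-response curves used a 3-min cycle with 1-min contact and washout, with SP or SP(6-11)-hexapeptide as agonist. Dose ratio is the agonist EC50 with antagonist divided by the EC50 alone. At least two preparations per compound; ratios under 2 were considered insignificant.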

[2] = In vitro antagonistic activity against Substance P on guinea pig ileum at concentration of 10 uM.; type: functional, Cavia porcellus; procedure, shortened: as §1
[3] = target: Substance-P receptor (Cavia porcellus) (UniProt P30547); experiment: Evaluated in vitro for percent agonist activity in guinea pig ileum (substance P receptor); type: functional, tissue-based
Sequence of Substance-P receptor (Cavia porcellus) (P30547 whole entry): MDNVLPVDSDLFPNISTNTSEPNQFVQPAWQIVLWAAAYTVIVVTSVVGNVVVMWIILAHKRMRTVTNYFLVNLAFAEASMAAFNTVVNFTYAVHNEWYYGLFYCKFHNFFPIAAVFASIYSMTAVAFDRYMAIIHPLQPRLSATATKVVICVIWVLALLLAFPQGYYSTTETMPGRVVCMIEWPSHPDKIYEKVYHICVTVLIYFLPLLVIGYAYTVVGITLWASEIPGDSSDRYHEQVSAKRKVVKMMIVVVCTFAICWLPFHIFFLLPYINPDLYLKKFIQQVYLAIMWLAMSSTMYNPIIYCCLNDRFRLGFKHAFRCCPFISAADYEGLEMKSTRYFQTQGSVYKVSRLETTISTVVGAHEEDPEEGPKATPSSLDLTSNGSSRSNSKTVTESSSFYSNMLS

[4] = target: Substance-P receptor (Cavia porcellus) (UniProt P30547); experiment: Antagonistic activity against Substance P(6-11) receptor in guinea pig ileum at concentration of 5 uM.; type: functional, tissue-based
Procedure, shortened: (§2)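 Distal ileum from Dunkin-Hartley guinea pigs (300-350 g, both sexes) in a Krebs organ bath at 37 °C, gassed with 95% O2/5% CO2. Agonist (SP or SP(6-11)) dose-response curves run on a 3-min cycle with 1-min contact, with and without antagonist. Dose ratio = agonist EC50 with antagonist / EC50 alone. At least two preparations per compound; ratios below 2 taken as insignificant.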

[5] = target: Substance-P receptor (Cavia porcellus) (UniProt P30547); experiment: Antagonistic activity against Substance P receptor in guinea pig ileum at concentration of 5 uM.; type: functional, tissue-based; procedure, shortened: as §2

Row | SMILES | Activity [1] | Activity [2] | SP [3] | further results
1 | COC(=O)[C@H](CCSC)NC(=O)[C@H](CC(C)C)NC(=O)CNC(=O)[C@H](Cc1ccccc1)NC(=O)[C@H](Cc1ccccc1)NC(=O)[C@H](NC(=O)[C@H](NC(=O)[C@@H]1CCCN1C(=O)[C@H](CCCCNC(=O)OCc1ccccc1)NC(=O)[C@@H]1CCCN1C(=O)[C@H](CCCN=C(N)N)NC(=O)OCc1ccccc1)C(C)C)C(C)C | <2 dose ratio | <2 dose ratio |  | 
2 | COC(=O)[C@@H](CCSC)NC(=O)C(Cc1ccccc1)NC(=O)C(Cc1ccccc1)NC(=O)C(Cc1ccccc1)NC(=O)C(Cc1ccccc1)NC(=O)[C@H](CCC(N)=O)NC(=O)[C@H](CCC(N)=O)NC(=O)[C@@H]1CCCN1C(=O)[C@H](CCCCNC(=O)OCc1ccccc1)NC(=O)[C@@H]1CCCN1C(=O)[C@H](CCCN=C(N)N)NC(=O)OCc1ccccc1 (stereo in doubt) | <2 dose ratio | <2 dose ratio | < 0.0001% | 
3 | COC(=O)[C@@H](CCSC)NC(=O)[C@H](CC(C)C)NC(=O)CNC(=O)[C@H](Cc1ccccc1)NC(=O)[C@H](Cc1ccccc1)NC(=O)[C@@H]1CCCN1C(=O)[C@H]1CCCN1C(=O)[C@@H]1CCCN1C(=O)[C@H](CCCCN)NC(=O)[C@@H]1CCCN1C(=O)[C@@H](N)CCCN=C(N)N |  |  | 0.066% | 
4 | COC(=O)[C@H](CCSC)NC(=O)[C@H](Cc1c[nH]c2ccccc12)NC(=O)[C@@H](Cc1c[nH]c2ccccc12)NC(=O)[C@H](Cc1ccccc1)NC(=O)[C@H](Cc1ccccc1)NC(=O)[C@H](CCC(N)=O)NC(=O)[C@H](CCC(N)=O)NC(=O)[C@@H]1CCCN1C(=O)[C@H](CCCCNC(=O)OCc1ccccc1)NC(=O)[C@@H]1CCCN1C(=O)[C@H](CCCN=C(N)N)NC(=O)OCc1ccccc1 |  |  | 0% | Activity [4]: < 2 dose ratio; Activity [5]: < 2 dose ratio
5 | CSCC[C@@H](NC(=O)[C@H](CC(C)C)NC(=O)CNC(=O)[C@H](Cc1ccccc1)NC(=O)[C@H](Cc1ccccc1)NC(=O)[C@@H](NC(=O)[C@H](NC(=O)[C@@H]1CCCN1C(=O)[C@H](CCCCN)NC(=O)[C@@H]1CCCN1C(=O)[C@@H](N)CCCN=C(N)N)C(C)C)C(C)C)C(=O)O |  |  | 6.4% | 
6 | COC(=O)[C@H](CCSC)NC(=O)[C@H](CC(C)C)NC(=O)CNC(=O)[C@H](Cc1ccccc1)NC(=O)[C@H](Cc1ccccc1)NC(=O)[C@@H](Cc1ccccc1)NC(=O)[C@@H](Cc1ccccc1)NC(=O)[C@@H]1CCCN1C(=O)[C@H](CCCCN)NC(=O)[C@@H]1CCCN1C(=O)[C@@H](N)CCCN=C(N)N | <2 dose ratio | <2 dose ratio |  | 
7 | COC(=O)[C@H](CCSC)NC(=O)[C@H](CC(C)C)NC(=O)CNC(=O)[C@H](Cc1ccccc1)NC(=O)[C@H](Cc1ccccc1)NC(=O)[C@H](CCC(N)=O)NC(=O)[C@H](CCC(N)=O)NC(=O)C1CCCN1C(=O)[C@H](CCCCNC(=O)OCc1ccccc1)NC(=O)C1CCCN1C(=O)[C@H](CCCN=C(N)N)NC(=O)OCc1ccccc1 (stereo in doubt) |  |  | 7% | 
8 | COC(=O)[C@@H](CCSC)NC(=O)[C@H](CC(C)C)NC(=O)CNC(=O)[C@H]1CCCN1C(=O)[C@H]1CCCN1C(=O)[C@H](CCC(N)=O)NC(=O)[C@H](CCC(N)=O)NC(=O)[C@@H]1CCCN1C(=O)[C@H](CCCCNC(=O)OCc1ccccc1)NC(=O)[C@@H]1CCCN1C(=O)[C@H](CCCN=C(N)N)NC(=O)OCc1ccccc1 | <2 dose ratio | <2 dose ratio | < 0.0001% | 
9 | COC(=O)[C@@H](CCSC)NC(=O)[C@H](CC(C)C)NC(=O)[C@@H](Cc1c[nH]c2ccccc12)NC(=O)[C@@H](Cc1c[nH]c2ccccc12)NC(=O)[C@@H](Cc1c[nH]c2ccccc12)NC(=O)[C@H](CCC(N)=O)NC(=O)[C@H](CCC(N)=O)NC(=O)[C@@H]1CCCN1C(=O)[C@H](CCCCNC(=O)OCc1ccccc1)NC(=O)[C@@H]1CCCN1C(=O)[C@@H](N)CCCN=C(N)N | 5.6 dose ratio | 10 dose ratio |  | 
10 | COC(=O)[C@@H](CCSC)NC(=O)[C@H](CC(C)C)NC(=O)CNC(=O)[C@@H](NC(=O)[C@H](NC(=O)[C@H](CCC(N)=O)NC(=O)[C@H](CCC(N)=O)NC(=O)[C@@H]1CCCN1C(=O)[C@H](CCCCNC(=O)OCc1ccccc1)NC(=O)[C@@H]1CCCN1C(=O)[C@H](CCCN=C(N)N)NC(=O)OCc1ccccc1)C(C)C)C(C)C |  |  | < 0.0001% | 
11 | CSCC[C@H](NC(=O)[C@H](CC(C)C)NC(=O)CNC(=O)[C@H](Cc1ccccc1)NC(=O)[C@H](Cc1ccccc1)NC(=O)[C@H](CCC(N)=O)NC(=O)[C@H](CCC(N)=O)NC(=O)C1CCCN1C(=O)[C@H](CCCCNC(=O)OCc1ccccc1)NC(=O)C1CCCN1C(=O)[C@H](CCCN=C(N)N)NC(=O)OCc1ccccc1)C(=O)O (stereo in doubt) |  |  | 63% | 
12 | COC(=O)[C@@H](CCSC)NC(=O)[C@H](CC(C)C)NC(=O)CNC(=O)[C@H](NC(=O)[C@H](NC(=O)[C@H](CCC(N)=O)NC(=O)[C@H](CCC(N)=O)NC(=O)[C@@H]1CCCN1C(=O)[C@H](CCCCNC(=O)OCc1ccccc1)NC(=O)[C@@H]1CCCN1C(=O)[C@H](CCCN=C(N)N)NC(=O)OCc1ccccc1)C(C)C)C(C)C | <2 dose ratio | <2 dose ratio |  | 
13 | CSCC[C@H](NC(=O)[C@H](CC(C)C)NC(=O)CNC(=O)[C@H](Cc1ccccc1)NC(=O)[C@H](Cc1ccccc1)NC(=O)[C@H](NC(=O)[C@H](NC(=O)[C@@H]1CCCN1C(=O)[C@H](CCCCNC(=O)OCc1ccccc1)NC(=O)[C@@H]1CCCN1C(=O)[C@H](CCCN=C(N)N)NC(=O)OCc1ccccc1)C(C)C)C(C)C)C(=O)O | <2 dose ratio | <2 dose ratio |  | 
14 | COC(=O)[C@@H](CCSC)NC(=O)[C@H](CC(C)C)NC(=O)CNC(=O)[C@H](Cc1ccccc1)NC(=O)[C@H](Cc1ccccc1)NC(=O)[C@H](Cc1ccccc1)NC(=O)[C@@H](Cc1ccccc1)NC(=O)[C@@H]1CCCN1C(=O)[C@H](CCCCN)NC(=O)[C@@H]1CCCN1C(=O)[C@@H](N)CCCN=C(N)N |  |  | 0% | 
15 | COC(=O)[C@H](CCSC)NC(=O)[C@H](CC(C)C)NC(=O)CNC(=O)[C@H](Cc1ccccc1)NC(=O)[C@H](Cc1ccccc1)NC(=O)[C@@H](Cc1ccccc1)NC(=O)[C@@H](Cc1ccccc1)NC(=O)[C@@H]1CCCN1C(=O)[C@H](CCCCNC(=O)OCc1ccccc1)NC(=O)[C@@H]1CCCN1C(=O)[C@H](CCCN=C(N)N)NC(=O)OCc1ccccc1 | <2 dose ratio | <2 dose ratio |  | 
16 | COC(=O)[C@@H](CCSC)NC(=O)[C@H](CC(C)C)NC(=O)[C@@H](Cc1c[nH]c2ccccc12)NC(=O)[C@@H](Cc1c[nH]c2ccccc12)NC(=O)[C@@H](Cc1c[nH]c2ccccc12)NC(=O)[C@H](CCC(N)=O)NC(=O)[C@H](CCC(N)=O)NC(=O)[C@@H]1CCCN1C(=O)[C@H](CCCCNC(=O)OCc1ccccc1)NC(=O)[C@@H]1CCCN1C(=O)[C@H](CCCN=C(N)N)NC(=O)OCc1ccccc1 | <2 dose ratio | <2 dose ratio |  | 
17 | CSCC[C@@H](NC(=O)[C@H](CC(C)C)NC(=O)CNC(=O)[C@H](Cc1ccccc1)NC(=O)[C@H](Cc1ccccc1)NC(=O)[C@@H](NC(=O)[C@H](NC(=O)[C@@H]1CCCN1C(=O)[C@H](CCCCNC(=O)OCc1ccccc1)NC(=O)[C@@H]1CCCN1C(=O)[C@H](CCCN=C(N)N)NC(=O)OCc1ccccc1)C(C)C)C(C)C)C(=O)O |  |  | < 0.0001% | 
18 | COC(=O)[C@@H](CCSC)NC(=O)[C@H](CC(C)C)NC(=O)CNC(=O)[C@H](Cc1ccccc1)NC(=O)[C@H](Cc1ccccc1)NC(=O)[C@@H](NC(=O)[C@H](NC(=O)[C@@H]1CCCN1C(=O)[C@H](CCCCN)NC(=O)[C@@H]1CCCN1C(=O)[C@@H](N)CCCN=C(N)N)C(C)C)C(C)C |  |  | 0.005% | 
19 | COC(=O)[C@@H](CCSC)NC(=O)[C@H](CC(C)C)NC(=O)[C@@H](Cc1c[nH]c2ccccc12)NC(=O)[C@@H](Cc1c[nH]c2ccccc12)NC(=O)[C@@H](Cc1c[nH]c2ccccc12)NC(=O)[C@H](CCC(N)=O)NC(=O)[C@H](CCC(N)=O)NC(=O)[C@@H]1CCCN1C(=O)[C@H](CCCCN)NC(=O)[C@@H]1CCCN1C(=O)[C@@H](N)CCCN=C(N)N | 9.9 dose ratio | 3.9 dose ratio and 7.2 dose ratio |  | 
20 | CSCC[C@@H](NC(=O)[C@H](CC(C)C)NC(=O)[C@@H](Cc1c[nH]c2ccccc12)NC(=O)[C@@H](Cc1c[nH]c2ccccc12)NC(=O)[C@@H](Cc1c[nH]c2ccccc12)NC(=O)[C@H](CCC(N)=O)NC(=O)[C@H](CCC(N)=O)NC(=O)[C@@H]1CCCN1C(=O)[C@H](CCCCNC(=O)OCc1ccccc1)NC(=O)[C@@H]1CCCN1C(=O)[C@H](CCCN=C(N)N)NC(=O)OCc1ccccc1)C(=O)O |  | <2 dose ratio |  | 
21 | CSCC[C@H](NC(=O)[C@H](CC(C)C)NC(=O)CNC(=O)[C@H](Cc1ccccc1)NC(=O)[C@H](Cc1ccccc1)NC(=O)[C@H](CCC(N)=O)NC(=O)[C@H](CCC(N)=O)NC(=O)C1CCCN1C(=O)[C@H](CCCCN)NC(=O)C1CCCN1C(=O)[C@@H](N)CCCN=C(N)N)C(N)=O (stereo in doubt) |  |  | 15% | 
22 | COC(=O)[C@@H](CCSC)NC(=O)[C@H](CC(C)C)NC(=O)CNC(=O)[C@H](Cc1ccccc1)NC(=O)[C@H](Cc1ccccc1)NC(=O)[C@H](Cc1ccccc1)NC(=O)[C@@H](Cc1ccccc1)NC(=O)[C@@H]1CCCN1C(=O)[C@H](CCCCNC(=O)OCc1ccccc1)NC(=O)[C@@H]1CCCN1C(=O)[C@H](CCCN=C(N)N)NC(=O)OCc1ccccc1 |  |  | < 0.0001% | 
